Measured values as given in ChEMBL document CHEMBL5034042 (ACS Med Chem Lett, 2022).

Tests used:
[1] = biological target: T1, Trace amine-associated receptor 1 (Homo sapiens, UniProt Q96RJ0); experiment: Agonist activity at recombinant human TAAR1 expressed in CHO-K1 cells assessed as increase in intracellular cAMP incubated for 30 mins by HTRF analysis; type: functional, cell-based
T1 sequence (Q96RJ0 whole entry): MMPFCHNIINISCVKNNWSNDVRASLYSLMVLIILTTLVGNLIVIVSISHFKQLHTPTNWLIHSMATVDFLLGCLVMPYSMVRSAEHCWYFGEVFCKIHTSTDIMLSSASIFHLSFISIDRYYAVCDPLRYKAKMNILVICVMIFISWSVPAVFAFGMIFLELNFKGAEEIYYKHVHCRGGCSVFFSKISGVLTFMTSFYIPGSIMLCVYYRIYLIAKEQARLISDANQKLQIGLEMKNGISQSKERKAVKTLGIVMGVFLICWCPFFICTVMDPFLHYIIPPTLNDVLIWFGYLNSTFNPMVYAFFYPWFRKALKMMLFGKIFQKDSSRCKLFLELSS
Summary of the method: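 Human TAAR1 agonism was measured in a single study under identical conditions.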

[2] = biological target: T2, Trace amine-associated receptor 1 (Homo sapiens) (UniProt Q96RJ0); experiment: Agonist activity at recombinant human TAAR1 expressed in CHO-K1 cells assessed as maximal increase in intracellular cAMP incubated for 30 mins by HTRF analysis relative to control; type: functional, cell-based; conditions: filed as agonist
T2 sequence (whole entry): T1 sequence (Q96RJ0 whole entry)
Summary of the method: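 Maximal response (Emax) is expressed relative to a p-tyramine control applied to each plate. Values were run in triplicate under identical conditions in a single study and are reported as mean ± SEM (n = 3).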

SMILES: NCCc1cccc(O)c1
- EC50 [1]: 339 nM
- Emax [2]: 109%

SMILES: NCC1OCCCc2ccsc21 (racemic)
- EC50 [1]: 65 nM
- Emax [2]: 111%

SMILES: CNC[C@]1(C)OCCc2ccsc21
- EC50 [1]: 45700 nM
- Emax [2]: 95%

SMILES: NC[C@@H](O)c1ccc(O)cc1
- EC50 [1]: 4110 nM
- Emax [2]: 108%

SMILES: NC[C@@H]1OCCc2ccsc21
- EC50 [1]: 3.5 nM
- Emax [2]: 110%

SMILES: NCC[C@@H]1OCCc2ccsc21
- EC50 [1]: 233 nM
- Emax [2]: 105%

SMILES: CN(C)C[C@@H]1OCCc2ccsc21
- EC50 [1]: 203 nM
- Emax [2]: 112%

SMILES: CNCCc1ccccc1
- EC50 [1]: 151 nM
- Emax [2]: 111%

SMILES: NCCc1c[nH]c2ccc(O)cc12 [SEROTONIN]
- EC50 [1]: 35100 nM
- Emax [2]: 75%

SMILES: NCCc1ccc(O)cc1 [TYRAMINE]
- EC50 [1]: 76 nM
- Emax [2]: 111%

SMILES: NCCc1cccs1
- EC50 [1]: 8.3 nM
- Emax [2]: 113%

SMILES: NCCc1ccc(Oc2ccc(O)cc2)c(I)c1
- EC50 [1]: 225 nM
- Emax [2]: 105%

SMILES: NC[C@H](O)c1ccc(O)cc1
- EC50 [1]: 1570 nM
- Emax [2]: 116%

SMILES: CNC[C@@H]1OCCc2sccc21
- EC50 [1]: 113 nM
- Emax [2]: 110%

SMILES: NCCc1ccccc1 [PHENETHYLAMINE]
- EC50 [1]: 15 nM
- Emax [2]: 111%

SMILES: CNCC1OCCc2cscc21 (configuration not stated)
- EC50 [1]: 290 nM
- Emax [2]: 112%

SMILES: c1cc2c(s1)[C@H](CN1CCCC1)OCC2
- EC50 [1]: 7200 nM
- Emax [2]: 113%

SMILES: NCCc1ccc(O)c(O)c1
- Emax [2]: 97%

SMILES: CNCC1OCCCc2ccsc21 (racemic)
- EC50 [1]: 321 nM
- Emax [2]: 113%

SMILES: COc1cc(CCN)ccc1O
- EC50 [1]: 308 nM
- Emax [2]: 101%

SMILES: NCCc1c[nH]c2ccccc12 [TRYPTAMINE]
- EC50 [1]: 2210 nM
- Emax [2]: 102%

SMILES: CNC[C@H](O)c1ccc(O)cc1
- EC50 [1]: 4730 nM
- Emax [2]: 113%

SMILES: NCCc1ccsc1
- EC50 [1]: 25 nM
- Emax [2]: 112%

SMILES: NCC(O)c1ccc(O)c(O)c1 (configuration not stated)
- EC50 [1]: 12200 nM
- Emax [2]: 99%
